# Results: ChEMBL document CHEMBL4017505 (J Med Chem, 2017)
# Calls of active or inactive are those of the source. The rule behind the calls is not given here.
# Assays:
# [1] = test system: Mus musculus; experiment: Antinociceptive activity in sc dosed CD-1 mouse assessed as inhibition of acetic acid-induced writhing treated 30 mins prior to test followed by acetic acid challenge measured for 10 mins starting 5 mins post acetic acid challenge; format: functional
# In short: (§1)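 Male CD1 mice (30–35 g, 6–8 weeks) given compound or saline sc at 10 μL/g. […] ED50 by Litchfield–Wilcoxon from dose–response. Doses expressed as salts; ≥5 mice per group, each used once.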
# [2] = target: Kappa-type opioid receptor (Homo sapiens) (UniProt P41145); experiment: Agonist activity at human kappa opioid receptor expressed in CHO cell membranes after 60 mins by [35S]GTPgammaS binding assay relative to U69,593; format: functional
# Sequence of Kappa-type opioid receptor (Homo sapiens) (P41145 whole entry): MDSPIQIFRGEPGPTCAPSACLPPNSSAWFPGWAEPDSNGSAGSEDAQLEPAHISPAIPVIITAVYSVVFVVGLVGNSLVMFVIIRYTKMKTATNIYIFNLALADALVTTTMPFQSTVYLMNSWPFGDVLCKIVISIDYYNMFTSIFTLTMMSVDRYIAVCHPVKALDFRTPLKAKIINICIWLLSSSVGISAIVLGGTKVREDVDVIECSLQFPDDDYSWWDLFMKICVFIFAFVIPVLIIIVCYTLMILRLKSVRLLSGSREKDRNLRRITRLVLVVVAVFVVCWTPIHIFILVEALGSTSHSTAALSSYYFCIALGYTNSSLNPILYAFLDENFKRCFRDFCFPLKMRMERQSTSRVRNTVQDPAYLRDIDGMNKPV
# In short: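 Membranes (8–15 μg) from CHO cells stably expressing human KOP, in 20 mM HEPES, 10 mM MgCl2, 100 mM NaCl, pH 7.4. Incubated with 0.05 nM [35S]GTPγS, 10 μM GDP and graded compound for 60 min at 25 °C. Nonspecific binding with 10 μM GTPγS; basal binding without ligand. Filtered and counted. Efficacy given as % stimulation relative to U69,593. Duplicates, ≥3 experiments.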
# [3] = test system: Mus musculus; experiment: Toxicity in CD-1 mouse assessed as motor impairment at 15 mg/kg, sc treated 30 mins prior to test by rotarod test; format: organism-based; conditions: in vivo, 0.5 h
# [4] = test system: Mus musculus; experiment: Toxicity in CD-1 mouse assessed as motor impairment at […], sc treated 30 mins prior to test by rotarod test; format: organism-based; conditions: in vivo, 0.5 h
# [5] = test system: Mus musculus; experiment: Antinociceptive activity in CD-1 mouse assessed as inhibition of acetic acid-induced writhing at 1 mg/kg, sc treated 30 mins prior to test followed by acetic acid challenge measured for 10 mins starting 5 mins post acetic acid challenge in presence of KOP receptor antagonist nor-BNI; format: functional, organism-based
# In short: (§2)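 Writhing test in male CD1 mice: nor-BNI 20 mg/kg sc given 24 h before sc test compound. Acetic acid 0.6% ip at 25 min after compound; writhes counted for 10 min. Inhibition calculated as % reduction against saline controls. ≥5 mice per group.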
# [6] = test system: Mus musculus; experiment: Toxicity in CD-1 mouse assessed as motor impairment at 7.5 mg/kg, sc treated 30 mins prior to test by rotarod test; format: organism-based; conditions: in vivo, 0.5 h
# [7] = test system: Mus musculus; experiment: In vivo antagonist activity at kappa opioid receptor in CD-1 mouse assessed as reversal of U50,488-induced inhibition of acetic acid-mediated writhing at 10 mg/kg, sc treated 15 mins prior to U50,488 measured for 10 mins starting 5 mins post acetic acid challenge; format: functional, organism-based
# In short: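 Male CD1 mice received test compound 10 mg/kg sc, then U50,488 2 mg/kg sc 15 min later. Acetic acid 0.6% ip given 25 min after U50,488 dosing; writhes counted for 10 min. Compared with saline controls. ≥5 mice per group, sc volume 10 μL/g.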
# [8] = test system: Mus musculus; experiment: Antinociceptive activity in CD-1 mouse assessed as inhibition of acetic acid-induced writhing at 10 mg/kg, sc treated 30 mins prior to test followed by acetic acid challenge measured for 10 mins starting 5 mins post acetic acid challenge; format: functional, organism-based; in short: as §1
# [9] = target: Kappa-type opioid receptor (Homo sapiens) (UniProt P41145)
# [10] = test system: Mus musculus; experiment: Toxicity in CD-1 mouse assessed as motor impairment at 5 mg/kg, sc treated 30 mins prior to test by rotarod test; format: organism-based; conditions: in vivo, 0.5 h
# [11] = test system: Mus musculus; experiment: Antinociceptive activity in CD-1 mouse assessed as inhibition of acetic acid-induced writhing at […], sc treated 30 mins prior to test followed by acetic acid challenge measured for 10 mins starting 5 mins post acetic acid challenge in presence of KOP receptor antagonist nor-BNI; format: functional, organism-based
# [12] = test system: Mus musculus; experiment: Toxicity in CD-1 mouse assessed as motor impairment at 5 to 10 mg/kg, sc treated 30 mins prior to test by rotarod test; format: organism-based; conditions: in vivo, 0.5 h
# [13] = test system: Mus musculus; experiment: Antinociceptive activity in CD-1 mouse assessed as inhibition of acetic acid-induced writhing at 5 mg/kg, sc treated 30 mins prior to test followed by acetic acid challenge measured for 10 mins starting 5 mins post acetic acid challenge in presence of KOP receptor antagonist nor-BNI; format: functional, organism-based; in short: as §2
# [14] = test system: Mus musculus; experiment: Toxicity in CD-1 mouse assessed as motor impairment at 10 to 20 mg/kg, sc treated 30 mins prior to test by rotarod test; format: organism-based; conditions: in vivo, 0.5 h
SMILES,inhibition [1],Efficacy [2] [%],further results
Cl.Oc1cccc(CCN(CCc2ccccc2)CC2CCC2)c1F,Dose-dependent effect,66.1,Activity [3]: Non-Toxic
Oc1ccc(CCN(CCc2cccc(O)c2F)CC2CCC2)cc1,Dose-dependent effect,,
Cl.Oc1cccc(CCN(CCc2ccccc2)CC2CCCC2)c1,Dose-dependent effect,82.8,Activity [4]: Non-Toxic; inhibition [5]: inactive
Oc1ccc(CCN(CCc2cccc(O)c2)CC2CCC2)cc1,Dose-dependent effect,,
Cl.Oc1cccc(CCN(CCc2ccccc2)CC2CCCCC2)c1F,Dose-dependent effect,88.9,Activity [6]: Non-Toxic
Oc1cccc(CCN(CCc2cccc(O)c2F)CC2CCC2)c1,Dose-dependent effect,,
Oc1ccc(CCN(CCc2cccc(O)c2)CC2CC2)cc1,,,inhibition [7]: Active; inhibition [8]: inactive; Ke [9]: 24.3 nM
Oc1cccc(CCN(CCc2cccc(O)c2)CC2CCC2)c1,Dose-dependent effect,,
Oc1ccc(CCN(CCc2cccc(O)c2)CC2CCCCC2)cc1,Dose-dependent effect,84.3,
c1ccc(CCN(CCc2ccccc2)CC2CCC2)cc1,,91.9,
Oc1cccc(CCN(CCc2cccc(O)c2)CC2CCCC2)c1,Dose-dependent effect,80.4,
CC(C)CCN(CCc1cccc(O)c1)CCc1cccc(O)c1,Dose-dependent effect,,
CC(C)CCN(CCc1ccccc1)CCc1cccc(O)c1,Dose-dependent effect,,
C=CCN(CCc1ccc(O)cc1)CCc1cccc(O)c1,,29.8,
Cl.Oc1cccc(CCN(CCc2ccccc2)CC2CCCCC2)c1,Dose-dependent effect,,Activity [10]: Non-Toxic; inhibition [11]: inactive
Oc1cccc(CCN(CCc2cccc(O)c2)CC2CCCCC2)c1,Dose-dependent effect,91.1,
Oc1cccc(CCN(CCc2ccccc2)CC2CCC2)c1,,,Activity [12]: Non-Toxic
Oc1cccc(CCN(CCc2ccccc2)Cc2ccccc2)c1,Dose-dependent effect,79.5,
Oc1cccc(CCN(CCc2ccccc2)CC2CC2)c1,Dose-dependent effect,,inhibition [13]: inactive; Activity [14]: Non-Toxic
Oc1cccc(CCN(CCc2cccc(O)c2)CC2CC2)c1,Dose-dependent effect,,
